Laboratory results from ChEMBL document CHEMBL5674876, “Epigenetic Activation of Pro-angiogenic Signaling Pathways in Human Endothelial Progenitors Increases Vasculogenesis” (Stem Cell Reports, 2017).
Active and inactive are the calls of the source. No cut-off for these calls is given here.

How the values were obtained:
HUVEC [1] = assay: Downregulation of DKK1 in human umbilical cord derived endothelial colony forming cells by qRT-PCR analysis; format: functional, cell-based
[2] = system: Umbilical cord derived endothelial colony forming cell; assay: Activation of WNT pro-angiogenic pathway in human umbilical cord derived endothelial colony forming cells by measuring FZD7 level in presence of panobinostat by qRT-PCR analysis; format: cell-based; settings: filed as activator
[3] = system: Umbilical cord derived endothelial colony forming cell; assay: Activation of WNT pro-angiogenic pathway in human umbilical cord derived endothelial colony forming cells by measuring FZD2 level in presence of panobinostat by qRT-PCR analysis; format: cell-based; settings: filed as activator
HUVEC [4] = assay: Effect on pro-angiogenic property in human umbilical cord derived endothelial colony forming cells assessed as increase in intracellular NOTCH protein phosphorylation by Western blotting analysis; format: functional, cell-based
Mus musculus = assay: Activation of vasculogenesis in NOD/SCID immunodeficient mouse xenografted with drug pretreated human umbilical cord derived endothelial colony forming cells assessed as increase in formation of micro-capillaries in presence of panobinostat by H and E staining analysis; format: functional, organism-based
Summary of the method: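 ECFCs (4 × 10^6 cells/mL), drug cocktail-pretreated or not, mixed into 1.5 mg/mL type I collagen gels, polymerized 30 min at 37°C, held 18 hr in drug-free medium, implanted into flanks of 6–12-week-old NOD/SCID mice. Explants harvested at 3 weeks; H&E and anti-human CD31 staining; closed hCD31+ capillaries counted per area, n = 6 mice per group, ±SEM.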

[5] = system: Umbilical cord derived endothelial colony forming cell; assay: Activation of WNT pro-angiogenic pathway in human umbilical cord derived endothelial colony forming cells by measuring WNT5A level in presence of panobinostat by qRT-PCR analysis; format: cell-based; settings: filed as activator
HUVEC [6] = assay: Resistance to serum induced starvation of cell apoptosis in human umbilical cord derived endothelial colony forming cells grown in EBM2 medium measured in presence of panobinostat by annexin V staining analysis; format: functional, cell-based
Summary of the method: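 Drug- or vehicle-pretreated ECFCs were serum-starved overnight (16 hr) in EBM-2 lacking supplements. Cells were then suspended in annexin V binding buffer, stained with annexin V and 7-AAD, and analysed by flow cytometry. Values are percentage of vehicle control ±SEM, n = 3 experiments in duplicate.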

[7] = system: Umbilical cord derived endothelial colony forming cell; assay: Activation of WNT pro-angiogenic pathway in human umbilical cord derived endothelial colony forming cells by measuring EGR1 level in presence of panobinostat by qRT-PCR analysis; format: cell-based; settings: filed as activator
HUVEC [8] = assay: Effect on pro-angiogenic property in human umbilical cord derived endothelial colony forming cells assessed as increase in ERK2 protein phosphorylation by Western blotting analysis; format: functional, cell-based
HUVEC [9] = assay: Effect on pro-angiogenic property in human umbilical cord derived endothelial colony forming cells assessed as increase in KDR level in presence of panobinostat by qRT-PCR analysis; format: functional, cell-based
[10] = target: Histone-lysine N-methyltransferase EZH2 (Homo sapiens) (UniProt Q15910); assay: Inhibition of EZH2 in human umbilical cord derived endothelial colony forming cells assessed as decrease in H3K9me3 level at 0.01 to 5 uM measured after 24 to 72 hrs by Western blotting analysis; format: cell-based; settings: Umbilical cord derived endothelial colony forming cell, dose 0.01-5 µM, time 24-72 hrs
Summary of the method: (§1)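 Human cord-blood ECFC clones, at least three independent, passages 3–6, grown in EGM-2 with 10% FBS. Histone methylation marks were assessed by western blot, with total histone H3 and H4 as loading controls.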

[11] = system: Umbilical cord derived endothelial colony forming cell; assay: Inhibition of H3K27 demethylase UTX in human umbilical cord derived endothelial colony forming cells assessed as decrease in protein level by Western blotting analysis; format: cell-based
Summary of the method: (§2)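 Cord-blood ECFCs were treated with an EZH2 inhibitor at 5 μM for 72 hr, then an HDAC inhibitor at 10 nM for 2 hr, or with vehicle. Levels of the epigenetic enzymes were read by western blot, with tubulin as loading control.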

HUVEC [12] = assay: Effect on pro-angiogenic property in human umbilical cord derived endothelial colony forming cells assessed as increase in HEY2 level in presence of panobinostat by qRT-PCR analysis; format: functional, cell-based
[13] = target: Histone acetyltransferase p300 (Homo sapiens) (UniProt Q09472); assay: Inhibition of acetyl transferase P300 in human umbilical cord derived endothelial colony forming cells assessed as decrease in protein level by Western blotting analysis; format: cell-based; settings: Umbilical cord derived endothelial colony forming cell; summary of the method: as §2
HUVEC [14] = assay: Effect on pro-angiogenic property in human umbilical cord derived endothelial colony forming cells assessed as increase in ERK1 protein phosphorylation by Western blotting analysis; format: functional, cell-based
[15] = system: Umbilical cord derived endothelial colony forming cell; assay: Activation of WNT pro-angiogenic pathway in human umbilical cord derived endothelial colony forming cells by measuring TCF7L1 level in presence of panobinostat by qRT-PCR analysis; format: cell-based; settings: filed as activator
HUVEC [16] = assay: Effect on pro-angiogenic property in human umbilical cord derived endothelial colony forming cells assessed as increase in intracellular CXCR4 protein phosphorylation by Western blotting analysis; format: functional, cell-based
[17] = system: Umbilical cord derived endothelial colony forming cell; assay: Activation of WNT pro-angiogenic pathway in human umbilical cord derived endothelial colony forming cells by measuring MML1 level in presence of panobinostat by qRT-PCR analysis; format: cell-based; settings: filed as activator
HUVEC [18] = assay: Effect on pro-angiogenic property in human umbilical cord derived endothelial colony forming cells assessed as formation of capillary network on matrigel; format: functional, cell-based; settings: dose 0.01-5 µM
Summary of the method: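 Drug- or vehicle-pretreated ECFCs seeded at 5,000 cells/well on phenol-red-free growth-factor-reduced Matrigel in duplicate; after 24 hr stained with 5 μg/mL calcein 5 min at 37°C, imaged at 2.5×. Total tube length expressed as percentage of vehicle control ±SEM, three independent experiments.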

HUVEC [19] = assay: Effect on pro-angiogenic property in human umbilical cord derived endothelial colony forming cells assessed as cell migration treated for 72 hrs measured by crystal violet staining analysis based gap closure assay; format: functional; settings: dose 0.1-5 µM
[20] = target: Histone deacetylase 1 (Homo sapiens) (UniProt Q13547); assay: Inhibition of deacetylase HDAC1 in human umbilical cord derived endothelial colony forming cells assessed as decrease in protein level by Western blotting analysis; format: cell-based; settings: Umbilical cord derived endothelial colony forming cell; summary of the method: as §2
[21] = system: Umbilical cord derived endothelial colony forming cell; assay: Activation of WNT pro-angiogenic pathway in human umbilical cord derived endothelial colony forming cells by measuring FZD5 level in presence of panobinostat by qRT-PCR analysis; format: cell-based; settings: filed as activator
HUVEC [22] = assay: Downregulation of SEMA3A in human umbilical cord derived endothelial colony forming cells by qRT-PCR analysis; format: functional, cell-based
HUVEC [23] = assay: Effect on pro-angiogenic property in human umbilical cord derived endothelial colony forming cells assessed as increase in FZD7 level in presence of panobinostat by qRT-PCR analysis; format: functional, cell-based
[24] = system: Umbilical cord derived endothelial colony forming cell; assay: Activation of WNT pro-angiogenic pathway in human umbilical cord derived endothelial colony forming cells by measuring DKK3 level at 5 uM for 72 hrs in presence of panobinostat for 2 hrs by qRT-PCR analysis; format: cell-based; settings: filed as activator
[25] = target: Histone-lysine N-methyltransferase EZH2 (Homo sapiens) (UniProt Q15910); assay: Inhibition of EZH2 in human umbilical cord derived endothelial colony forming cells assessed as decrease in H3K27me2 level at 0.01 to 5 uM by Western blotting analysis; format: cell-based; settings: Umbilical cord derived endothelial colony forming cell, dose 0.01-5 µM, time 24-72 hrs, TDE = time-dependent effect; summary of the method: as §1
HUVEC [26] = assay: Effect on pro-angiogenic property in human umbilical cord derived endothelial colony forming cells assessed as increase in VEGFR2 protein level by Western blotting analysis; format: functional, cell-based
HUVEC [27] = assay: Effect on pro-angiogenic property in human umbilical cord derived endothelial colony forming cells assessed as increase in cell migration treated at 5 uM for 72 hrs in presence of panobinostat measured by crystal violet staining analysis based gap closure assay; format: functional
[28] = target: Histone-lysine N-methyltransferase EZH2 (Homo sapiens) (UniProt Q15910); assay: Inhibition of EZH2 in human umbilical cord derived endothelial colony forming cells assessed as decrease in H3K27me2 level for 24 to 72 hrs by Western blotting analysis; format: cell-based; settings: Umbilical cord derived endothelial colony forming cell, dose 0.01-5 µM, time 24-72 hrs; summary of the method: as §1

Chain of Histone-lysine N-methyltransferase EZH2 (Homo sapiens) (Q15910 whole entry, looked up): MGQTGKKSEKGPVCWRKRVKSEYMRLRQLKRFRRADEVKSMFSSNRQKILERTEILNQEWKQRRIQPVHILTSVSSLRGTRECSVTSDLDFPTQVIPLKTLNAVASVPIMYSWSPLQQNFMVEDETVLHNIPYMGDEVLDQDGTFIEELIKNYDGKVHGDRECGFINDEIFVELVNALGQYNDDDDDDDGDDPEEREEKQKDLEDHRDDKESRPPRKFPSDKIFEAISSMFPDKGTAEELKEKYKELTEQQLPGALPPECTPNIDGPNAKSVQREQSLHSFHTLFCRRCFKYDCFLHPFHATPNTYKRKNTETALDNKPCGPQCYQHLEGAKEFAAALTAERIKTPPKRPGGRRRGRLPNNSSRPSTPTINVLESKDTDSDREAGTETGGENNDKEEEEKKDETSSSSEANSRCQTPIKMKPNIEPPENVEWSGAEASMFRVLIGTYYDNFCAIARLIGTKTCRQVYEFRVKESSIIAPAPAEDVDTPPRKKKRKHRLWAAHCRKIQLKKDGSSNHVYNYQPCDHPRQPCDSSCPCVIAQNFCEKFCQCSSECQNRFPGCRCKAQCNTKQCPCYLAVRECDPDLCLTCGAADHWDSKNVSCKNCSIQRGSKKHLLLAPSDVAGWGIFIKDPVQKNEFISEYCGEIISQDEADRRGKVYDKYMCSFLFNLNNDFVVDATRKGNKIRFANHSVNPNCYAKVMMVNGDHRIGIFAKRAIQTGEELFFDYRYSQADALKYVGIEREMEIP
Chain of Histone acetyltransferase p300 (Homo sapiens) (Q09472 whole entry): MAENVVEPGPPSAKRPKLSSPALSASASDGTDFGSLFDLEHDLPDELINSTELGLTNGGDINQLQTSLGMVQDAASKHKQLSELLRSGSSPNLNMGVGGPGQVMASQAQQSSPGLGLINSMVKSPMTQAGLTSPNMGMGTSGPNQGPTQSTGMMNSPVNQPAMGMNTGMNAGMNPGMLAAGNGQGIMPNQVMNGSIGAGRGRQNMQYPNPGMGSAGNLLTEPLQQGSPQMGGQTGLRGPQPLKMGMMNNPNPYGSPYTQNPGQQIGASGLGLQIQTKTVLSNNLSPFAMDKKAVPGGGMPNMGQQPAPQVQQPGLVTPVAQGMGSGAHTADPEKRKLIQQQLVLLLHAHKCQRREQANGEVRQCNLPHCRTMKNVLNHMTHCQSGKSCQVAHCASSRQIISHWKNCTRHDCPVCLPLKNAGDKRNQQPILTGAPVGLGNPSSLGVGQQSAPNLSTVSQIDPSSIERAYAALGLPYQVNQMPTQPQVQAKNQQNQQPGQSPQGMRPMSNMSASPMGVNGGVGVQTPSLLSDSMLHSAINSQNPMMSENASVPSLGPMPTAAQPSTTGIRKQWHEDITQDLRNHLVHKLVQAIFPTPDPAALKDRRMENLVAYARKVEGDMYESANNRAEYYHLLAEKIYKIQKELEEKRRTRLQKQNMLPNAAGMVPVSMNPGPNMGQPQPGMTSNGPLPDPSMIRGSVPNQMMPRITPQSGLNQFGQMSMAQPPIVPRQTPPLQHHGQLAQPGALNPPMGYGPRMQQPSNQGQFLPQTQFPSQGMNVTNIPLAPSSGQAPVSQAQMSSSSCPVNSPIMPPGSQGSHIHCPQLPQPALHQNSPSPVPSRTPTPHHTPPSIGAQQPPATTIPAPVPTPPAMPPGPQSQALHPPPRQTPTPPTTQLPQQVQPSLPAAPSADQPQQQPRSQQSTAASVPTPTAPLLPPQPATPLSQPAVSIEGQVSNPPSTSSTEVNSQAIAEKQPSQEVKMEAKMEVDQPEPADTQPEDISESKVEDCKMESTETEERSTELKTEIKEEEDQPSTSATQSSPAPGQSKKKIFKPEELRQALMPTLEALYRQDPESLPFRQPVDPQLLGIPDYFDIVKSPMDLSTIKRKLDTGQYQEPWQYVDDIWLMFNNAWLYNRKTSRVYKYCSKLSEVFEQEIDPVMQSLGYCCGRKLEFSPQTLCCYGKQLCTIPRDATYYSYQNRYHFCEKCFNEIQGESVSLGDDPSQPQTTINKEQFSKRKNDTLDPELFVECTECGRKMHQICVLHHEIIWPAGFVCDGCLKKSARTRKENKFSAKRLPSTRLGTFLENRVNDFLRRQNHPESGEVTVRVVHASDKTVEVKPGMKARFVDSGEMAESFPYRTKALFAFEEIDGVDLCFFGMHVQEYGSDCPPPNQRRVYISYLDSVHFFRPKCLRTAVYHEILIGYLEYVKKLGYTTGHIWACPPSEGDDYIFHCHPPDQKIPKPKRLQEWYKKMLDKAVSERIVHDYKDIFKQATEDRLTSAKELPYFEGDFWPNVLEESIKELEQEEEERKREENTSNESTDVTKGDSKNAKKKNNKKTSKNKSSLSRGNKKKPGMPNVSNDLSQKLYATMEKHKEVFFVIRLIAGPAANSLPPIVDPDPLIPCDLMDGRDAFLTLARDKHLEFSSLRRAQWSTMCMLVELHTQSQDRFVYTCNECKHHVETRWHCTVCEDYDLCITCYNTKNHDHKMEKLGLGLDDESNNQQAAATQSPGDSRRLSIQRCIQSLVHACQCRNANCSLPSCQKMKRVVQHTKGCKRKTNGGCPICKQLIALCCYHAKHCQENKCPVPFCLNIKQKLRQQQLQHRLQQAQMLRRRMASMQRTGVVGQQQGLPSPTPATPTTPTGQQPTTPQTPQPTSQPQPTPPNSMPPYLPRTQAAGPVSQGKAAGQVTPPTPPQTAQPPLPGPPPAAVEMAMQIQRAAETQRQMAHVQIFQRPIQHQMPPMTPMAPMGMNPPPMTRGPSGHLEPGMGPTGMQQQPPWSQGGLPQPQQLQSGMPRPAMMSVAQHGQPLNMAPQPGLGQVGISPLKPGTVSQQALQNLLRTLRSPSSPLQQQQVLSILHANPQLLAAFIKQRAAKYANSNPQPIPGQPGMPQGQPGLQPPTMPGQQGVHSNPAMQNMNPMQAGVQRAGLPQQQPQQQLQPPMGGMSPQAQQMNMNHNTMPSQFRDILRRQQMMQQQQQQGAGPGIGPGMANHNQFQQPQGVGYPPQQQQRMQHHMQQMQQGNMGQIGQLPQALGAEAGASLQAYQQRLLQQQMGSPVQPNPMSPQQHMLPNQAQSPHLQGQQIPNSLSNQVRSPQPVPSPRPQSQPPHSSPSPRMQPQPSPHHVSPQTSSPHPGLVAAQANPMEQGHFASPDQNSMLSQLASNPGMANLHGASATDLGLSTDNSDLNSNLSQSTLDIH
Chain of Histone deacetylase 1 (Homo sapiens) (Q13547 whole entry): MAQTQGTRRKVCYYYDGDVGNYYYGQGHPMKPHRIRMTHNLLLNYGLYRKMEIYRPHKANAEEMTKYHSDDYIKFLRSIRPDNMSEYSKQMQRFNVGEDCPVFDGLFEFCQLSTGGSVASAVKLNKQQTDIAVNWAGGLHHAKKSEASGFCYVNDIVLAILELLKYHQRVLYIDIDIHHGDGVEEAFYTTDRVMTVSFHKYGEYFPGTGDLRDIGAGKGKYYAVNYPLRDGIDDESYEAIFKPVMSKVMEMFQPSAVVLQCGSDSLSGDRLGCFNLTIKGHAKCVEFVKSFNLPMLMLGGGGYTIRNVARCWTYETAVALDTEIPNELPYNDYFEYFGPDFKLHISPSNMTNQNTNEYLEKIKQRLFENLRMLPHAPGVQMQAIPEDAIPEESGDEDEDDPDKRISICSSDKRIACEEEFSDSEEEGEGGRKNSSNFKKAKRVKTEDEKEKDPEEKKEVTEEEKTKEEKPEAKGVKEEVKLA

In the case of `CCCc1cc(C)[nH]c(=O)c1CNC(=O)c1cc(-c2ccnc(N3CCN(C)CC3)c2)cc2c1cnn2C(C)C`, the Activity (HUVEC [1]) is reported as “Active”, the Activity [2] is reported as “Active” and the Activity [3] is reported as “Active”. For the same compound, the Activity (HUVEC [4]) was “Active”, the Activity (Mus musculus) was “Active” and the Activity [5] was “Active”. For the same compound, the Activity (HUVEC [6]) was “Active”, the Activity [7] was “Active” and the Activity (HUVEC [8]) was “Active”. For the same compound, the Activity (HUVEC [9]) was “Active”, the inhibition [10] was “inactive” and the inhibition [11] was “inactive”. The Activity (HUVEC [12]) was “Active”, the inhibition [13] was “inactive” and the Activity (HUVEC [14]) was “Active”. The Activity [15] was “Active”, the Activity (HUVEC [16]) was “Active” and the Activity [17] was “Active”. The Activity (HUVEC [18]) was “Dose-Dependent Effect”, the Activity (HUVEC [19]) was “Dose-Dependent Effect” and the inhibition [20] was “inactive”. The Activity [21] was “Active”, the Activity (HUVEC [22]) was “Active” and the Activity (HUVEC [23]) was “Active”. For the same compound, the Activity [24] was “Active”, the inhibition [25] was “Tde” and the Activity (HUVEC [26]) was “Active”. The Activity (HUVEC [27]) was “Active” and the inhibition [28] was “Dose-Dependent Effect”.
